Most compounds without a hit are left out; they make up all but 3% or so of the library.
Yeast growth inh: yeast BB579 growth reduction in restrictive medium; S. cerevisiae BB579 growth, OD615, 48 h; inhibition, % at 10 µM; 140,000 tested, 0.51% active;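 active = inhibition above a set limit, 3 SD over the mean compound inhibition, cut at about 44% in these data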
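System: Saccharomyces cerevisiae DeaD strain BB579, replicative lifespan model yeast. Buffer or medium: restrictive glucose-based CSMM-D medium. Doses: one dose, 10 µM compound with 0.25% DMSO. Timing: 4 h preincubation and 48 h exposure at 30 °C. Detection: turbidity as optical density at 615 nm. Benchmarks: amphotericin B 10 µg/mL, positive.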
Yeast life ext: extends the lifespan of yeast | 130,000 tested, 0.68% active | inhibition of the nicotinamide effect, % at 10 µM | S. cerevisiae growth with nicotinamide, OD615; deaD strain in restrictive glucose medium;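 active = inhibition above a set limit, placed 3 SD over the median of all compounds, cut at about 26% in these data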;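 note: 0% = nicotinamide-treated wells and 100% = cells grown without nicotinamide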
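Assay system: DeaD-strain S. cerevisiae. Medium: CSMM-D glucose medium, restrictive. Reagent: nicotinamide, 1.5 mM, co-present with compound. Compound: 10 µM single point, 0.25% DMSO. Schedule: culture preincubation 4 h, compound exposure 48 h, both 30 °C. Detection: absorbance at 615 nm.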
Insulin prom up: MIN6 insulin promoter up-regulation | MIN6 insulin promoter-GFP reporter, high-content imaging; stronger effect = higher value | z-score at 5 µM | 190,000 tested, 0.3% active | AID 1625;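 active = z-score above 3 at 5 µM with at least 500 cells counted in the well; inconclusive = wells under 500 cells, flagged as cytotoxic or low count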
RAM inhibit: inhibitors of the yeast RAM network; S. cerevisiae dse1pr::URA3 reporter, 5-FOA growth OD615, 2 d; analog-sensitive cbk1-as2 kinase mutant strain; inhibition, % at 50 µM; 190,000 tested, 1.8% active; AID 868;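 active = inhibition above a set limit, 3 SD over mean compound inhibition, cut at about 8.4% in these data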;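 note: 0% = DMSO-only wells with no growth and 100% = 10 µM 1-NA-PP1 full growth; inhibition rescues growth on 5-FOA so higher OD means more RAM inhibition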
Insulin prom inh: TRM-6 insulin promoter activity inhibition. inhibition, % at 2 µM. 130,000 tested, 0.9% active. TRM-6 cells, insulin promoter-eGFP reporter, imaging; reporter expression induced with tamoxifen. AID 1273;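 active = inhibition above the mean plus 3 SD, with well images judged a real hit on visual review, cut at about 60% in these data, passing the limit was not always enough; inconclusive = inhibition over the cutoff but images rejected on review; inactive = inhibition not above the cutoff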
* marks the source's active call; other numbers are inactive results; u = inconclusive; x = no result shown.

SMILES | Yeast growth inh | Yeast life ext | Insulin prom up | RAM inhibit | Insulin prom inh
CCOc1ccccc1NC(=O)Nc1ccc(CC#N)cc1 | x | x | -0.19 | x | x
COc1ccc2[nH]c(C(=O)O)c(CCN3C(=O)c4cccc([N+](=O)[O-])c4C3=O)c2c1 | x | x | 0.36 | x | x
CCN(CC)S(=O)(=O)c1ccc(N2CCOCC2)c(NC(=O)c2ccc(NC(C)=O)cc2)c1 | x | x | 1.2 | x | x
CCOC(=O)c1ccc(COC(=O)CNS(=O)(=O)c2ccccc2)cc1 | x | x | 1.1 | 0 | x
CC(OC(=O)C1=COCCO1)C(=O)Nc1ccc(Oc2ccccc2)cc1 (stereo not given) | -34 | -14 | 0.36 | 10* | -27
C=C(C)C(=O)Nc1cccc(C2=NOC3(C2)C[C@@H](C(N)=O)N(C(=O)[C@H]2CCC(=O)N2)C3)c1 (stereo not given in full) | x | x | 0.8 | x | x
CO/N=C/C(=N\Nc1ccc(C)cc1)C(=O)c1ccc(OC)cc1 | -40 | 4 | -1.7 | 10* | 0
CCOC(=O)c1c(C)nc(-c2ccccc2)nc1NC(=O)CC | -3 | -5 | 2.9 | 4 | 71*
O=C(O)c1cnc2ccccc2n1 | -12 | -3 | 0.49 | 1 | 85*
Cc1ccc(-n2[nH]c(C)c(C=Nc3ccc(S(=O)(=O)N4CCOCC4)cc3)c2=O)c(C)c1 | -31 | 3 | 0.05 | 0 | -16
N/C(=N\NC(=O)c1sccc1OCc1ccc(Cl)cc1Cl)c1ccccn1 | x | x | 0.49 | 8.7* | -41
CCOC(=O)C1(Cc2ccccc2Cl)CCN(Cc2csc(C(C)=O)c2)CC1 | x | x | x | 0 | 10
CCOC(=O)c1c(NC(=S)Nc2ccc(C)cc2)sc2c1CCC2 | -10 | 4 | 0.83 | 6 | -15
CCOC(=O)C1=C(O)c2ccccc2C(=O)/C1=C\c1ccc(CC)cc1 | -18 | 23 | 0.46 | 6 | -33
O=S(=O)(c1ccccc1)N1CCN=C1SCc1ccc(Cl)cc1 | x | x | -0.23 | 1 | 23
CN(C)S(=O)(=O)c1cc(NC(=O)COC(=O)Cc2ccc(Cl)cc2Cl)ccc1Cl | -11 | -1 | 0.41 | 2 | 54
c1ccc(-c2noc(-c3cccnc3)n2)nc1 | -3 | -19 | 0.58 | 0 | 89*
Fc1cccc(NC(=S)NCc2ccccc2Cl)c1 | x | x | -0.15 | x | x
Cc1ccc(C(=O)Nn2cnnc2)cc1S(=O)(=O)N1CCOCC1 | x | x | 0.17 | x | x
COC(=O)c1ccccc1NC(=O)c1cc([N+](=O)[O-])nn1Cc1ccccc1 | -42 | -1 | x | 4 | x
COc1cccc(CN2CCNC(=O)C2CC(=O)NCCn2ccc3ccccc32)c1OC (stereo not given) | x | x | -0.01 | 4 | x
O=C(NCc1ccc2c(c1)OCO2)c1ccc(CSCc2cccc(Cl)c2)o1 | -37 | -3 | -0.11 | 8.8* | -61
Cc1cc(NC(=O)c2cc(C(C)C)on2)nn1Cc1ccc(Cl)cc1 | -37 | -6 | 0.89 | 9.3* | x
CCOC(=O)C1CCN(C(=O)c2sccc2Cl)CC1 | x | x | 0.51 | x | x
Cn1c(SCC(=O)N2CCCc3ccccc32)nnc1-c1c[nH]c2ccccc12 | -45 | 43* | x | -1 | -19
SMILES | Yeast growth inh | Yeast life ext | Insulin prom up | RAM inhibit | Insulin prom inh
Cc1cccc(-n2ccnc2CN2CCN(C(C)C)C(CCO)C2)c1 (stereo not given) | x | x | -0.17 | x | x
O=C(CCCSc1nnnn1-c1cccc2ccccc12)c1ccc(F)cc1 | -32 | -1 | -2.2 | 9.4* | x
CC(C)c1ccc(/C=C2\SC(N3CCCC3)=NC2=O)cc1 | -59 | 34* | 0.05 | 4 | -33
Cc1ccccc1-c1cc(=O)c2c(O)cccc2o1 | x | x | 0.9 | x | x
COc1cc(-c2nc3ccc4ccccc4c3c3c2CCC3)ccc1O | 85* | -9 | -0.16 | 3 | -44
CSc1cccc(NC(=O)/C=C/c2cccc(Cl)c2)c1 | -48 | -4 | 0.29 | 9.1* | -57
CCCc1noc2c1C(c1cc(Br)ccc1F)C(C#N)=C(N)N2 (stereo not given) | x | x | -0.33 | 2 | x
CCN(CC)S(=O)(=O)c1ccc(C(=O)/C=C/c2ccc(-c3ccc([N+](=O)[O-])cc3)o2)cc1 | x | x | 1.2 | x | x
CC1CCN(C(=O)C(C)Sc2nc(-c3ccccc3)cc(C(F)(F)F)n2)CC1 (stereo not given) | -16 | 4 | -1.3 | 8.8* | -7
Cc1cccc(Oc2nc(CN3CCOCC3)nc3sc4c(c23)CCCC4)c1 | -28 | 33* | -0.61 | 0 | 36
COC(=O)c1ccc(COc2ccccc2/C=C(\C#N)C(=O)Nc2ccc(C)cc2)cc1 | -31 | 6 | 0 | 4 | 27
O=C1SC(SCc2ccccc2)=N/C1=C\c1ccco1 | -26 | 10 | -0.57 | 8.8* | 31
COc1ccccc1NC(=S)N(Cc1ccco1)Cc1cc2cc(C)c(C)cc2[nH]c1=O | -36 | 6 | x | 9.5* | -192
Cc1ccnc2nc(C(=O)Nc3ccc(S(=O)(=O)N4CCCC4)cc3)nn12 | x | x | 0.34 | x | x
CCOC(=O)N1CCN(C(=O)CSc2ccc(-c3ccncc3)nn2)CC1 | x | x | -1.1 | 1 | 75*
